# From ChEMBL document CHEMBL1139239, “A series of cationic sterol lipids with gene transfer and bactericidal activity” (Bioorg Med Chem, 2009)
# Calls of active or inactive are those of the source. The rule behind the calls is not given here.
# Columns and labels:
# [1] = Therapeutic index, ratio of MHC for RBC to MIC for Bacillus subtilis ATCC 6051; conditions: red blood cells (RBC); read-out: TI
# Procedure, shortened: (§1)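 Ratio of MHC to MIC. MIC: exponential-phase B. subtilis ATC6051 or E. coli MG1655 at 10^5–10^6 CFU/ml in Mueller-Hinton broth, mixed 1:1 with serial dilutions in PBS (50% v/v broth), 20 h at 37°C. MHC: lowest concentration giving ≥2% lysis of washed donor red cells after 1 h at 37°C.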
# Bacillus subtilis [2] = test: Antibacterial activity against Bacillus subtilis ATCC 6051 after 20 hrs; type: functional
# Procedure, shortened: (§2)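 Broth microdilution MIC: exponential-phase bacteria at 10^5 to 10^6 CFU/ml in Mueller-Hinton broth. Compound serial dilutions made in PBS and mixed 1:1 by volume with the cells, so broth is 50% v/v. Incubated 20 hours at 37°C, and the minimum inhibitory concentration was recorded.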
# Escherichia coli [3] = test: Antibacterial activity against Escherichia coli MG1655 after 20 hrs; type: functional; procedure, shortened: as §2
# [4] = Toxicity against RBC assessed as hemolytic activity; type: cell-based; conditions: erythrocyte
# Procedure, shortened: (§3)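 Donor whole blood in heparin/ACD was chilled to 4°C, pelleted at 1000g and washed three times in phosphate/NaCl/HEPES buffer, then resuspended in PBS. Cells were mixed 1:1 with serial dilutions in PBS and held 1 h at 37°C, then spun. Diluted supernatant was read at 540 nm against buffer, with percent lysis set against 1% Triton X-100.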
# [5] = Toxicity against RBC assessed as hemolytic activity at 1 to 2 mM; type: cell-based, Erythrocyte; conditions: red blood cells (RBC); read-out: Activity; procedure, shortened: as §3
# [6] = Therapeutic index, ratio of MHC for RBC to MIC for Escherichia coli MG1655; conditions: red blood cells (RBC); read-out: TI; procedure, shortened: as §1
# [7] = Toxicity against bovine BAEC cells; type: cell-based, Bos taurus; conditions: cattle
# Procedure, shortened: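 Bovine aortic endothelial cells, passage 4–15, grown in DMEM with 10% FBS. Lipoplexes made with or without DOPE at several charge ratios up to 12 were added in serum-free OptiMem for 2 h at 37°C, then replaced with growth medium. About 20 h later, viability was read as ATP luminescence (CellTiter-Glo, 30 min), normalised to naked plasmid DNA, n = 8.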
# Escherichia coli [8] = test: Antibacterial activity against Escherichia coli MG1655 at 20 uM after 4 hrs; type: functional, organism-based; conditions: 50 uM, in the assay text read “50 uM” for “20 uM”
# Procedure, shortened: (§4)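 Killing assay: exponential-phase bacteria suspended in PBS at 10^5–10^6 CFU/ml and preincubated for 1 hour at 37°C. Compound added and exposure lasted 4 hours. Samples were taken, diluted in four ten-fold steps in PBS and plated on agar overnight at 37°C. Colonies were counted manually and averages plotted on a log scale.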
# Bacillus subtilis [9] = test: Antibacterial activity against Bacillus subtilis ATCC 6051 at 20 uM after 4 hrs; type: functional, organism-based; conditions: ATC6051; procedure, shortened: as §4
# [10] = Toxicity against RBC assessed as hemolytic activity at 2 mM; type: cell-based; conditions: erythrocyte, 2000 µM; procedure, shortened: as §3
MIC (Bacillus subtilis [2]; ATC6051),MIC (Escherichia coli [3]),Compound,selectivity ratio [1],"MIC (Bacillus subtilis [2]; ATC6051, 20 h)","MIC (Escherichia coli [3]; MG1655, 20 h)",MHC [4],hemolysis at up to 2000 µM [5],selectivity ratio [6],Activity [7],Activity (Escherichia coli [8]),Activity (Bacillus subtilis [9]),Activity [10]
–,–,C[C@H](CCC(=O)NCCCNCCCCNCCCN)[C@H]1CC[C@H]2[C@@H]3[C@H](O)C[C@@H]4C[C@H](O)CC[C@]4(C)[C@H]3C[C@H](O)[C@]12C,< 1,> 432 µM,> 432 µM,500 µM,30%,< 1,–,–,–,–
–,–,C[C@H](CCC(=O)NCCCNCCCCNCCCN)[C@H]1CC[C@H]2[C@@H]3CC=C4C[C@@H](O)CC[C@]4(C)[C@H]3CC[C@]12C,18,57 µM,115 µM,1000 µM,30%,9,Toxic,–,–,–
–,–,C[C@H](CCC(=O)NCCCNCCCCNCCCN)[C@H]1CCC2=C3CC[C@@H]4C[C@H](O)CC[C@]4(C)[C@H]3C[C@H](O)[C@@]21C,18,28 µM,111 µM,500 µM,30%,5,–,Active,Active,–
–,–,C[C@H](CCC(=O)NCCCNCCCCNCCCNC(=O)CC[C@H](C)[C@@H]1CC[C@@H]2[C@@H]3[C@@H](C[C@@H](O)[C@]21C)[C@]1(C)CC[C@H](O)C[C@@H]1C[C@@H]3O)[C@H]1CC[C@H]2[C@@H]3[C@H](O)C[C@@H]4C[C@H](O)CC[C@]4(C)[C@H]3C[C@H](O)[C@]12C,61,4 µM,16 µM,250 µM,–,15,–,–,–,Toxic
1 µM,6 µM,POLYMYXIN B,–,–,–,–,–,–,–,–,–,–
–,–,C[C@H](CCC(=O)NCCCNCCCCNCCCN)[C@H]1CC[C@H]2[C@@H]3CC[C@@H]4C[C@H](O)CC[C@]4(C)[C@H]3CC[C@]12C,9,57 µM,228 µM,500 µM,30%,2,–,Active,Active,–
